Experimental data: PMC7413294 (Heterocycles, 2019)
Values joined by “and” are separate entries in the source; they are usually repeats but may differ in a detail not shown here. Identical values can stand only once. Like-named read-outs stand apart in the source and are kept apart here.

Experiments:
PTZ-induced seizures = experiment: Pentylenetetrazole; format: in vivo, mouse; conditions: 30 mg/Kg; for Inhibition ratio (%) of fatality in PTZ-model of mice: 20-min observation period, 100 minus death ratio; for Latency to fatality (minutes) in PTZ model of mice: first 20 minutes of testing
In short: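 Mice received pentylenetetrazol at 40 mg/kg by intraperitoneal injection; test compound groups were compared with vehicle (2% DMSO in 0.5% hydroxypropyl cellulose), […]. Deaths were recorded within a 20-min cutoff. Inhibition ratio was 100 minus the % of mice that died. Latency to fatality was recorded per mouse as mean ± SEM. Experimenters were blinded.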

T-Cav3.2-channel = T-Cav3.2-channel (Mus musculus, UniProt O88427); experiment: Whole-cell patch clamp inhibition of T-Cav3.2 channel in mouse DRG neurons; format: cell-based
Sequence of T-Cav3.2-channel (O88427 whole entry): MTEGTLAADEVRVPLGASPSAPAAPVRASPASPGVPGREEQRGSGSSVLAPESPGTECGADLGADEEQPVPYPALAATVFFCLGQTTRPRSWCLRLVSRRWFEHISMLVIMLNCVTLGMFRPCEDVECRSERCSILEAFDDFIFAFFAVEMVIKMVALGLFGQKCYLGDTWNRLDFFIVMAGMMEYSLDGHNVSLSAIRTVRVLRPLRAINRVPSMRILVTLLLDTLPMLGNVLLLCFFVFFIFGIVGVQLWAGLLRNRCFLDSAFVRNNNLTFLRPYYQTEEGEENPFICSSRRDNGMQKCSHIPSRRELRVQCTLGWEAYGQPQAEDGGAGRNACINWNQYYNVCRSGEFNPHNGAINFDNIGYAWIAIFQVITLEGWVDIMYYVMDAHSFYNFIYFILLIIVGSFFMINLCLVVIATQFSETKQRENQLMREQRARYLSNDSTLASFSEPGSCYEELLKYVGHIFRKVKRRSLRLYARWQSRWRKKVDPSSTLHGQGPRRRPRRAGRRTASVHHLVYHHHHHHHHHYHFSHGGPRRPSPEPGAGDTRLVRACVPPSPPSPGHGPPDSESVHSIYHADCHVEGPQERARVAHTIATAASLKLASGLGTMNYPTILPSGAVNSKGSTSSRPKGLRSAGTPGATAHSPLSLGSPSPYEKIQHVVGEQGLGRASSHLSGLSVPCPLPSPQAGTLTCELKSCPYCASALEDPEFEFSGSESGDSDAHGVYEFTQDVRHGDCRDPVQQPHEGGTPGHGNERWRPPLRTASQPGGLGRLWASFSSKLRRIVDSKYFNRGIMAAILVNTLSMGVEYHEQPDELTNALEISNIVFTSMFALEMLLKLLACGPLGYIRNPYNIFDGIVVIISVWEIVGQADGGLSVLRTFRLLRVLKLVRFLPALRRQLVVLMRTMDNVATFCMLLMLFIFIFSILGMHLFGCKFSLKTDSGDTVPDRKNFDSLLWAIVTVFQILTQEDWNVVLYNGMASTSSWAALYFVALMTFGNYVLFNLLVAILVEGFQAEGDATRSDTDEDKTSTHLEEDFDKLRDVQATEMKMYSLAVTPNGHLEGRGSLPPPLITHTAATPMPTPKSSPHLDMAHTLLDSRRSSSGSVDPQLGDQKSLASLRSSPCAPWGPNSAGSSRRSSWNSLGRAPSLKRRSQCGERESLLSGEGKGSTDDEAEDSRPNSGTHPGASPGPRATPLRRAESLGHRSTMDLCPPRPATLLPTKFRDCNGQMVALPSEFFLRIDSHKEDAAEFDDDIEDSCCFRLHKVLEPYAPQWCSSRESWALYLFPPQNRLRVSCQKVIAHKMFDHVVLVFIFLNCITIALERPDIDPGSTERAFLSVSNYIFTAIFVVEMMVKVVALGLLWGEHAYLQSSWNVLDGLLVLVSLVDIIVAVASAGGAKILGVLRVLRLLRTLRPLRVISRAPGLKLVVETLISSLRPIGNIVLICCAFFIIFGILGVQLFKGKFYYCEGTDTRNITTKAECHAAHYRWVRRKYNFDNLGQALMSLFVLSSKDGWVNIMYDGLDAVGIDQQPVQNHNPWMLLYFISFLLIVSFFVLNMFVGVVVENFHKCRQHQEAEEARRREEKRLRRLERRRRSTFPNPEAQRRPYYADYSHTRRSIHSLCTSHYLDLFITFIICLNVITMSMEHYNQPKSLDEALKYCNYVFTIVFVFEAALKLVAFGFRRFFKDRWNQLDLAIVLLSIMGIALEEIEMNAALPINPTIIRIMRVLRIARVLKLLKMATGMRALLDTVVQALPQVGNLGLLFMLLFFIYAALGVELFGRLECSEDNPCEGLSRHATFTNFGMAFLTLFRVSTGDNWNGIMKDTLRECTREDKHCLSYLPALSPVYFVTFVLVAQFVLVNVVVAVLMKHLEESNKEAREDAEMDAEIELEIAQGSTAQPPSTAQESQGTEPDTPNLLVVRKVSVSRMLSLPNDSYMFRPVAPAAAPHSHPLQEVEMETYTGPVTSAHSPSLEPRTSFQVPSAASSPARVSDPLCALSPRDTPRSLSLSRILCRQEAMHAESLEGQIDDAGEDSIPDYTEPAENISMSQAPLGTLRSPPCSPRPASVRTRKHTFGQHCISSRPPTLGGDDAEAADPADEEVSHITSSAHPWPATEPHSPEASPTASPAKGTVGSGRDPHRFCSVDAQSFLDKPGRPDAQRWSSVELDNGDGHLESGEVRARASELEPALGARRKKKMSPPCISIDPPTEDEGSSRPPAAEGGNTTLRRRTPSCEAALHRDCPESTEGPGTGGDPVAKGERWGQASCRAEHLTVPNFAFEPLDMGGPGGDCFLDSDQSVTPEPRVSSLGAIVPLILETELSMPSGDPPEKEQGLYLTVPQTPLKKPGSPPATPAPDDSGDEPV
In short: (§1)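 Lumbar DRG neurons from 1–6 month-old C57 mice, digested in HBSS with 1 mg/mL collagenase and 0.5 mg/mL trypsin (35°C, 45–50 min). Neurons triturated, plated on poly-L-ornithine coverslips and kept in modified Krebs solution at 21°C. Whole-cell voltage clamp at room temperature. Compound applied by rapid local solution exchange; currents normalized to control to give % inhibition; sigmoidal dose-response fits.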

K-channel = experiment: Whole-cell patch clamp inhibition of K-channel; format: cell-based; conditions: mouse DRG neurons
In short: as §1

Na-channel = experiment: Whole-cell patch clamp inhibition of Na-channel in mouse DRG neurons; format: cell-based; conditions: for IC50: read-out: IC50, Na- channel in DRG neurons
In short: as §1

[1] = target: Cav3.2 channels expressed in HEK-293 cells (Homo sapiens, UniProt O95180); experiment: Whole-cell patch clamp inhibition of Cav3.2 channels expressed in HEK293 cells; format: cell-based
Sequence of Cav3.2 channels expressed in HEK-293 cells (O95180 whole entry): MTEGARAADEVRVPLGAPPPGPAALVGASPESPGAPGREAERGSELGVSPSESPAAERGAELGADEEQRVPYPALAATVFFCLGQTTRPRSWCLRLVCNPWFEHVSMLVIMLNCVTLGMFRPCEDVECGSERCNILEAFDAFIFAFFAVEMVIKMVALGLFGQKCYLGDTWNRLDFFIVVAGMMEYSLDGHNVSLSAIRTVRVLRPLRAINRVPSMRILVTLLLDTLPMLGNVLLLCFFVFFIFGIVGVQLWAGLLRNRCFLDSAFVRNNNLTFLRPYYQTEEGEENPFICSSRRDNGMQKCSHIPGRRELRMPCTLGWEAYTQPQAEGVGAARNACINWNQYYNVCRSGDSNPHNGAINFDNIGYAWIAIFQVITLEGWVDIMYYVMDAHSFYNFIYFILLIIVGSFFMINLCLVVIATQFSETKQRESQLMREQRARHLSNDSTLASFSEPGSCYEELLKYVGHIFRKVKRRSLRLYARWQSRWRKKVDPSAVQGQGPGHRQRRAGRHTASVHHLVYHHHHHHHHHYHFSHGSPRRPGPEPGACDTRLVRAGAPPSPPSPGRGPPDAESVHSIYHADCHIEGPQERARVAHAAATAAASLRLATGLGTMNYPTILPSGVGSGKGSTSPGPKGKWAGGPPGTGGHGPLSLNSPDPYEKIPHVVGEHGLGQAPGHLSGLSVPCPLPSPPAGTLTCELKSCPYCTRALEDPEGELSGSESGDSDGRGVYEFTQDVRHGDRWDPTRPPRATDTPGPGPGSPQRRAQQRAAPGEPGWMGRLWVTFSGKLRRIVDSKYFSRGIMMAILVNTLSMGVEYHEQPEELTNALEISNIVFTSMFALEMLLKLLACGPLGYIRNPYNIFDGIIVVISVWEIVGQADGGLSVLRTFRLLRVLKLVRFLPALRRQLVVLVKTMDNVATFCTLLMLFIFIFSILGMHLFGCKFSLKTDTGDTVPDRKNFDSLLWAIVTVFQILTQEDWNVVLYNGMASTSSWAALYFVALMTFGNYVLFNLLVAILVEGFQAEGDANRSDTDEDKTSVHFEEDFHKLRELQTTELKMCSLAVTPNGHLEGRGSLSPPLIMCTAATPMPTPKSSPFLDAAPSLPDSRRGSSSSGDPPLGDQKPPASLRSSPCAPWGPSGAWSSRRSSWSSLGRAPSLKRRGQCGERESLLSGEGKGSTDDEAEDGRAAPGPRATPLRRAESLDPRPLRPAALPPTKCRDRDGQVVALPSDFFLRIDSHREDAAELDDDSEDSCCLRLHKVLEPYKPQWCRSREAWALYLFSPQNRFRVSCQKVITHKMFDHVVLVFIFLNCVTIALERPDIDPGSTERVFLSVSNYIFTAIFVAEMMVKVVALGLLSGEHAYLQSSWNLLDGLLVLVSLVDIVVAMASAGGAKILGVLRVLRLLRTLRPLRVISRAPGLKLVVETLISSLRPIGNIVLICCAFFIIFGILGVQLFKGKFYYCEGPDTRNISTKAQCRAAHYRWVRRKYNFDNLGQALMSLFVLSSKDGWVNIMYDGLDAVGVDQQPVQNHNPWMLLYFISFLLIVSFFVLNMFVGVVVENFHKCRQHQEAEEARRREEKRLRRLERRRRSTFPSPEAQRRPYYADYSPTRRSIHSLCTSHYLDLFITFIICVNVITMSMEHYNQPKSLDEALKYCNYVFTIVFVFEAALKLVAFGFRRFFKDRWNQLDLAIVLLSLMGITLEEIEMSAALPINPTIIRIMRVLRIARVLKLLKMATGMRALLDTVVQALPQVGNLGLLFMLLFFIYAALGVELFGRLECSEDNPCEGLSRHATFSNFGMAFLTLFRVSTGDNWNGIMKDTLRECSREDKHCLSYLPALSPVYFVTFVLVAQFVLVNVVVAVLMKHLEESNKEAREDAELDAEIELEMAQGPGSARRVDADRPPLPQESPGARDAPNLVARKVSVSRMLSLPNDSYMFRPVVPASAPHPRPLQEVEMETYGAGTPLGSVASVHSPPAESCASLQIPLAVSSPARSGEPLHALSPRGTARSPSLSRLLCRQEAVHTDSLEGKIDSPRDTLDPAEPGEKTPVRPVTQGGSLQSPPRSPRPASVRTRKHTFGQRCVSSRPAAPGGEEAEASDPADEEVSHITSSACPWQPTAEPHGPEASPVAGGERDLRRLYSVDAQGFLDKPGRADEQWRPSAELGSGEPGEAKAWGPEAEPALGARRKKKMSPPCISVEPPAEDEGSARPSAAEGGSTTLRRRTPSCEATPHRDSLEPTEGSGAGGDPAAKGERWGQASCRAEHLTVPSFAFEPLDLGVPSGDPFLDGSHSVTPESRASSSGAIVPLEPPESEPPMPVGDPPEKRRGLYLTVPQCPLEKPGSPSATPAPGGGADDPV
In short: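 Tetracycline-inducible HEK293 line, G418-selected, reseeded on poly-D-lysine coverslips; Cav3.2 induced after 24 h with 1 µg/mL tetracycline. Whole-cell voltage clamp at room temperature. External solution: choline-Cl/TEA-Cl with 2 mM CaCl2. Internal solution: CsCl/EGTA. Holding potential -100 mV, then 100 ms depolarizing steps of 10 mV at 10 s intervals. Compound applied by rapid solution exchange; currents normalized to control; sigmoidal dose-response fits.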

[2] = system: pentylenetetrazole-induced seizures; conditions: 30 mg/Kg; cited from earlier work
T-type calcium channels = conditions: read-out: IC50, T-type calcium channels; cited from earlier work
L-type calcium channels = conditions: read-out: IC50, L-type calcium channels; cited from earlier work
[3] = DRG neuron, read-out: Inhibition (%) of T-Cav3.2- channel in DRG neurons

Compound	Inhibition ratio (%) of fatality in PTZ-model of mice (PTZ-induced seizures)	Latency to fatality (minutes) in PTZ model of mice (PTZ-induced seizures)	inhibition at 1 µM (T-Cav3.2-channel; [3]) [%]	Inhibition (%) of K-channel in DRG neurons, IA (rapid inactivating potassium current) (K-channel; 1 µM, IA) [%]	Inhibition (%) of K-channel in DRG neurons, IKd (delayed rectifier potassium current) (K-channel; 1 µM, IKd) [%]	Inhibition (%) of Na- channel in DRG neurons (Na-channel; 1 µM)	other results
O=C1c2cc(Cl)c(Cl)cc2C(=O)N1c1nnc(-c2ccc(Cl)s2)o1 [Compound 6, 5,6-Dichloro-2-(5-(5-chlorothiophen-2-yl)-1,3,4-oxadiazol-2-yl)isoindoline-1,3-dione]	0% and 0 (n=8) %	1.9±0.3 (n=8) minutes					inhibition at 3.3 µM (T-Cav3.2-channel; [3]): 9.8%; Inhibition (%) of K-channel in DRG neurons, IA (rapid inactivating potassium current) (K-channel; 3.3 µM, IA): −11.6%; Inhibition (%) of K-channel in DRG neurons, IKd (delayed rectifier potassium current) (K-channel; 3.3 µM, IKd): −17.8%; Inhibition (%) of Na- channel in DRG neurons (Na-channel; 3.3 µM): 100 (3.3 µM) (n=1) %
O=C(CCc1cccc(Cl)c1)Nc1nnc(-c2ccc(Cl)s2)o1 [Compound 7, 3-(3-Chlorophenyl)-N-(5-(5-chlorothiophen-2-yl)-1,3,4-oxadiazol-2-yl)propanamide]	30% and 28.6 (n=7) %	13.6±1.8 (n=7) minutes	20.4 ± 1.9				Inhibition (%) of K-channel in DRG neurons, IA (rapid inactivating potassium current) (K-channel; 3.3 µM, IA): −26.0%; Inhibition (%) of K-channel in DRG neurons, IKd (delayed rectifier potassium current) (K-channel; 3.3 µM, IKd): −15.6%; Inhibition (%) of Na- channel in DRG neurons (Na-channel; 3.3 µM): 82.2 (3.3 μM) (n=1) %
O=C(Nc1nnc(-c2ccc(Cl)s2)o1)c1ccccc1 [Compound 8, N-(5-(5-Chlorothiophen-2-yl)-1,3,4-oxadiazol-2-yl)benzamide]			24.4 ± 9.6	−18.7	−28.6	−71.8 (n=1) %	
O=C(CN1CCC(C(=O)Nc2nnc(-c3ccc(Cl)s3)o2)CC1)Nc1ccccc1 [Compound 9, 1-((Phenylcarbamoyl)methyl)-N-(5-(5-chlorothiophen-2-yl)-1,3,4-oxadiazol-2-yl)piperidine-4-carboxamide]			79.5				
O=C(CCc1cccc(Cl)c1)Nc1nnc(-c2ccccc2)o1 [Compound 10, 3-(3-Chlorophenyl)-N-(5-phenyl-1,3,4-oxadiazol-2-yl)propanamide]			5				
O=C(Nc1nnc(-c2ccccc2)o1)c1ccc(Cl)s1 [Compound 11, 5-Chloro-N-(5-phenyl-1,3,4-oxadiazol-2-yl)thiophene-2-carboxamide]	72.1% and 72.7 (n=11) %	15.3±2.4 (n=11) minutes	50 ± 9.7	18.9±11.8	24.1±14.6	16.5±8.9 (n=7) %	IC50 (T-Cav3.2-channel): 930 nM
c1ccc(-c2nnc(N3CCCCC3)o2)cc1 [Compound 12, 1-(5-Phenyl-1,3,4-oxadiazol-2-yl)piperidine]			44.2 ± 5.6	21.9±8.6	31.6±5.5	25.7±6.3%	IC50 (K-channel; read-out: IC50, K-channel IA in DRG neurons, IA): 19600 nM; IC50 (K-channel; read-out: IC50, K-channel IKd in DRG neurons, IKd): 2600 nM; IC50 (Na-channel): 2100 nM; inhibition at 1 µM ([1]; HEK293, read-out: Inhibition (%) of T-Cav3.2- channel in HEK293 cells): 64.6%
O=C(CN1CCCCC1)Nc1nnc(-c2ccccc2)o1 [Compound 13, N-(5-Phenyl-1,3,4-oxadiazol-2-yl)-2-(piperidin-1-yl)acetamide]	0 (n=7) %	3.7±1.8 (n=7) minutes	55.4 ± 28.7	19.9	36.5	−2.7 (n=1) %	
N#CC1CCN(CC(=O)Nc2nnc(-c3ccccc3)o2)CC1 [Compound 14, 2-(4-Cyanopiperidin-1-yl)-N-(5-phenyl-1,3,4-oxadiazol-2-yl)acetamide]	14 (n=7) %	11.8±2.5 (n=7) minutes	69.6 ± 6.2	12.9	30.0	−4.7 (n=1) %	
O=C(Nc1nnc(-c2ccccc2F)o1)c1ccc(Cl)s1 [Compound 15, 5-Chloro-N-(5-(2-fluorophenyl)-1,3,4-oxadiazol-2-yl)thiophene-2-carboxamide]			60.9				
CC(C)(C)NC(=O)CN1CCC(CNC(=O)c2cc(F)cc(Cl)c2)CC1 [Compound Z944, reference compound]	33% and 33.3 (n=6) %	15.2±3.1 (n=6) minutes		34.5±15.0	44.9±17.7	49.7±6%	Protective effect on seizures, pentylenetetrazole-induced fatality rat model [2]: 33%; IC50 (Na-channel): 510 nM; Inhibition (%) of T-Cav3.2- channel in HEK293 cells ([1]; 0.25 µM, HEK293 cells): 74.5±7.8 (0.25 µM, in HEK293 cells) (n=6) %
COCC(=O)O[C@]1(CCN(C)CCCc2nc3ccccc3[nH]2)CCc2cc(F)ccc2[C@@H]1C(C)C [Mibefradril]							IC50 (T-type calcium channels): 100 nM; IC50 (L-type calcium channels): 3000 nM
